Data on three compounds can be found in ChEMBL document CHEMBL1145471, “Small molecule regulators of autophagy identified by an image-based high-throughput screen” (Proc Natl Acad Sci U S A, 2007).

Structures are written as SMILES.

In the first test the test system is H4. Kind of test: Increase in light chain 3-GFP+ autophagosome vesicle number per cell in human H4 cells at 6.2 uM after 24 hrs by high throughput fluorescence microscopy relative to control. It is filed as functional. The essentials:
(§1)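 H4 cells stably expressing LC3-GFP were grown in DMEM with 10% FBS and 2 mM L-glutamine at 37°C, 5% CO2. They were exposed to each compound for 24 h, with DMSO as negative and rapamycin as positive control. Cells were then fixed in 4% paraformaldehyde and stained with 3 μg/ml DAPI. High-throughput fluorescence imaging scored LC3-GFP spot number, size and intensity, expressed relative to DMSO. Mean ± SD of triplicates; experiments repeated three times.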
`CC(C)COCC(CN(Cc1ccccc1)c1ccccc1)N1CCCC1` (stereo unspecified) [BEPRIDIL] registered an Activity of 144.05%.

For another test, the system named is H4. Kind of test: Increase in light chain 3-GFP+ autophagosome vesicle intensity per cell in human H4 cells at 6.3 uM after 24 hrs by high throughput fluorescence microscopy relative to control. In kind it is functional. The method, boiled down: (§2)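 H4 cells stably expressing LC3-GFP, seeded in 96-well plates and exposed to compound for 24 h; fixed in 4% paraformaldehyde, nuclei stained with 3 μg/ml DAPI. Automated fluorescence microscopy scored number, size and intensity of LC3-GFP spots; values expressed relative to DMSO-treated wells, rapamycin positive control. Triplicate wells, mean ± SD; experiments repeated three times.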
Compound `C/C1=C/C(=O)O[C@@H]2C[C@@H](CC[C@H](C)/C=C\CC1)O[C@@](O)([C@@H]1CSC(=O)N1)C2` [LATRUNCULIN B] returned an Activity of 723.64%.

The compound `CCCNC(=O)[C@H]1O[C@@H]1C(=O)N[C@H](C(=O)N1CCC[C@H]1C(=O)OC)[C@@H](C)CC` displayed an Activity of 272.48%.

A further test relates to H4. The test can be described thus: Induction of light chain 3-GFP level in human H4 cells at 6.3 uM after 24 hrs by high throughput fluorescence microscopy relative to control. In kind it is functional. The method, boiled down: (§3)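 H4 cells stably expressing LC3-GFP, kept in DMEM/10% FBS at 37°C, 5% CO2, were seeded in 96-well plates and exposed to compound for 24 h. Cells were then fixed in 4% paraformaldehyde and stained with 3 μg/ml DAPI. Automated fluorescence microscopy scored the number, size and intensity of LC3-GFP spots. Values are percent of DMSO wells, in triplicate, mean ± SD. Rapamycin served as positive control.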
In turn, `C/C1=C/C(=O)O[C@@H]2C[C@@H](CC[C@H](C)/C=C\CC1)O[C@@](O)([C@@H]1CSC(=O)N1)C2` [LATRUNCULIN B] yielded an Activity of 27.55%.

In the case of `CCCNC(=O)[C@H]1O[C@@H]1C(=O)N[C@H](C(=O)N1CCC[C@H]1C(=O)OC)[C@@H](C)CC`, the Activity is on record as 132.2%.

For the next test, the system named is H4. Kind of test: Increase in light chain 3-GFP+ autophagosome vesicle area per cell in human H4 cells at 6.3 uM after 24 hrs by high throughput fluorescence microscopy relative to control. It is filed as functional. The essentials: as §2
As to `C/C1=C/C(=O)O[C@@H]2C[C@@H](CC[C@H](C)/C=C\CC1)O[C@@](O)([C@@H]1CSC(=O)N1)C2` [LATRUNCULIN B], the Activity was determined as 334.83%.

Take `CCCNC(=O)[C@H]1O[C@@H]1C(=O)N[C@H](C(=O)N1CCC[C@H]1C(=O)OC)[C@@H](C)CC`: the Activity turned out to be 239.2%.

The next test relates to H4. The test can be described thus: Decrease in FYVE-RFP+ vesicle intensity per cell in human H4 cells after 2 hrs relative to control. In kind it is functional. Also on record: concentration or dose not given beside the values. The essentials:
(§4)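 H4 cells stably expressing FYVE-RFP (H4-FYVE), grown in DMEM with 10% FBS, penicillin/streptomycin and 2 mM L-glutamine at 37°C, 5% CO2, seeded in 96-well plates and exposed to compound. Fixed in 4% paraformaldehyde, nuclei stained with 3 μg/ml DAPI, FYVE-RFP+ vesicles quantified by high-throughput fluorescence microscopy against DMSO control. Triplicate wells, mean ± SD.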
`CC(C)COCC(CN(Cc1ccccc1)c1ccccc1)N1CCCC1` (stereo unspecified) [BEPRIDIL] gave an Activity of 65.27%.

Another test has as its system H4. The test can be described thus: Effect on FYVE-RFP+ vesicle intensity per cell in human H4 cells after 2 hrs relative to control. It is filed as functional. On the set-up: concentration or dose not given beside the values. The essentials: as §4
Consider `CCCNC(=O)[C@H]1O[C@@H]1C(=O)N[C@H](C(=O)N1CCC[C@H]1C(=O)OC)[C@@H](C)CC`, for which the Activity amounted to 65.94%.

The next test concerns H4. Kind of test: Increase in light chain 3-GFP+ autophagosome vesicle area per cell in human H4 cells at 6.2 uM after 24 hrs by high throughput fluorescence microscopy relative to control. It is filed as functional. The essentials: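 H4 cells stably expressing LC3-GFP, seeded in 96-well plates and exposed to compound for 24 h; screening concentrations were 3–12 μM, with rapamycin 0.22 μM and bafilomycin A1 0.40 μM. Cells fixed in 4% paraformaldehyde and stained with 3 μg/ml DAPI. Number, size and intensity of LC3-GFP spots measured by high-throughput fluorescence microscopy and expressed as percent of DMSO-treated wells. Rapamycin was the positive control. Triplicate wells, mean ± SD; experiments repeated three times.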
For the compound `CC(C)COCC(CN(Cc1ccccc1)c1ccccc1)N1CCCC1` (stereo unspecified) [BEPRIDIL], the Activity turned out to be 160.34%.

The test system of the next test is H4. Kind of test: Induction of light chain 3-GFP level in human H4 cells at 6.2 uM after 24 hrs by high throughput fluorescence microscopy relative to control. It is filed as functional. The method, boiled down: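 H4 cells stably expressing LC3-GFP, grown in DMEM with 10% FBS, penicillin/streptomycin and 2 mM L-glutamine at 37°C, 5% CO2. Cells were seeded in 96-well plates and exposed to library compounds at 3–12 μM for 24 h, then fixed in 4% paraformaldehyde and stained with 3 μg/ml DAPI. LC3-GFP spot number, size and intensity were measured by high-throughput fluorescence microscopy and expressed relative to DMSO. Triplicates, mean ± SD.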
Turning to `CC(C)COCC(CN(Cc1ccccc1)c1ccccc1)N1CCCC1` (stereo unspecified) [BEPRIDIL], the Activity is given as 111.92%.

In a further test the test system is H4. The test can be described thus: Increase in light chain 3-GFP+ autophagosome vesicle number per cell in human H4 cells at 6.3 uM after 24 hrs by high throughput fluorescence microscopy relative to control. In kind it is functional. The essentials: as §3
`C/C1=C/C(=O)O[C@@H]2C[C@@H](CC[C@H](C)/C=C\CC1)O[C@@](O)([C@@H]1CSC(=O)N1)C2` [LATRUNCULIN B] had an Activity of 263.28%.

`CCCNC(=O)[C@H]1O[C@@H]1C(=O)N[C@H](C(=O)N1CCC[C@H]1C(=O)OC)[C@@H](C)CC` displayed an Activity of 197.44%.

In another test the test system is H4. Kind of test: Increase in long-lived protein degradation in human H4 cells after 1 hr relative to control. In kind it is functional. Also on record: concentration or dose not given beside the values.
Consider `CC(C)COCC(CN(Cc1ccccc1)c1ccccc1)N1CCCC1` (stereo unspecified) [BEPRIDIL], for which the Activity was 101.9%.

As to `CCCNC(=O)[C@H]1O[C@@H]1C(=O)N[C@H](C(=O)N1CCC[C@H]1C(=O)OC)[C@@H](C)CC`, the Activity was determined as 115.2%.

The subject of a further test is H4. Kind of test: Effect on FYVE-RFP+ vesicle intensity per cell in human H4 cells after 4 hrs relative to control. In kind it is functional. On the set-up: concentration or dose not given beside the values. The essentials:
as §4
For the compound `CCCNC(=O)[C@H]1O[C@@H]1C(=O)N[C@H](C(=O)N1CCC[C@H]1C(=O)OC)[C@@H](C)CC`, the Activity is reported as 79.82%.

For the next test, the system named is H4. Kind of test: Decrease in FYVE-RFP+ vesicle intensity per cell in human H4 cells after 4 hrs relative to control. It is filed as functional. Also on record: concentration or dose not given beside the values. The method, boiled down:
as §4
In turn, `CC(C)COCC(CN(Cc1ccccc1)c1ccccc1)N1CCCC1` (stereo unspecified) [BEPRIDIL] returned an Activity of 45.17%.

Another test concerns H4. The test can be described thus: Increase in light chain 3-GFP+ autophagosome vesicle intensity per cell in human H4 cells at 6.2 uM after 24 hrs by high throughput fluorescence microscopy relative to control. It is filed as functional. The essentials:
as §1
With `CC(C)COCC(CN(Cc1ccccc1)c1ccccc1)N1CCCC1` (stereo unspecified) [BEPRIDIL], the Activity is recorded as 168.39%.

The next test relates to H4. The test can be described thus: Effect on FYVE-RFP+ vesicle intensity per cell in human H4 cells after 8 hrs relative to control. In kind it is functional. On the set-up: concentration or dose not given beside the values. The method, boiled down: as §4
`CCCNC(=O)[C@H]1O[C@@H]1C(=O)N[C@H](C(=O)N1CCC[C@H]1C(=O)OC)[C@@H](C)CC` registered an Activity of 86.43%.

A further test relates to H4. The test can be described thus: Increase in long-lived protein degradation in human H4 cells after 24 hrs relative to control. It is filed as functional. Also on record: concentration or dose not given beside the values.
Turning to `CC(C)COCC(CN(Cc1ccccc1)c1ccccc1)N1CCCC1` (stereo unspecified) [BEPRIDIL], the Activity is recorded as 117.59%.

As for `CCCNC(=O)[C@H]1O[C@@H]1C(=O)N[C@H](C(=O)N1CCC[C@H]1C(=O)OC)[C@@H](C)CC`, the Activity was 89.11%.

The next test has as its system H4. Kind of test: Decrease in FYVE-RFP+ vesicle intensity per cell in human H4 cells after 8 hrs relative to control. In kind it is functional. On the set-up: concentration or dose not given beside the values. The method, boiled down:
as §4
With `CC(C)COCC(CN(Cc1ccccc1)c1ccccc1)N1CCCC1` (stereo unspecified) [BEPRIDIL], the Activity is recorded as 35.94%.

In a further test the test system is H4. Kind of test: Increase in long-lived protein degradation in human H4 cells after 2 hrs relative to control. It is filed as functional. On the set-up: concentration or dose not given beside the values.
As to `CC(C)COCC(CN(Cc1ccccc1)c1ccccc1)N1CCCC1` (stereo unspecified) [BEPRIDIL], the Activity worked out at 112.64%.

As for `CCCNC(=O)[C@H]1O[C@@H]1C(=O)N[C@H](C(=O)N1CCC[C@H]1C(=O)OC)[C@@H](C)CC`, the Activity worked out at 110.18%.

The test system of a further test is H4. The test can be described thus: Increase in long-lived protein degradation in human H4 cells after 4 hrs relative to control. In kind it is functional. On the set-up: concentration or dose not given beside the values.
`CC(C)COCC(CN(Cc1ccccc1)c1ccccc1)N1CCCC1` (stereo unspecified) [BEPRIDIL] displayed an Activity of 98.78%.

With `CCCNC(=O)[C@H]1O[C@@H]1C(=O)N[C@H](C(=O)N1CCC[C@H]1C(=O)OC)[C@@H](C)CC`, the Activity was determined as 81%.
